Laboratory results as given in the EternaBench riboswitch data.

System: MS2 coat protein
Assay: apparent Kd, MS2 coat protein; higher = weaker binding; RNA-MaP array; FMN 200 µM where present
Method in brief: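 The apparent Kd is the median of filtered binding-curve fits, one per cluster, to green signal normalised to red-channel RNA signal and control-cluster median Fmax. The clusters were on Illumina sequencing chips, and stalled E. coli RNA polymerase had transcribed the designs on them. Titration used SNAP-549-labelled MS2 coat protein from 0.7 or 1.5 nM, doubling to 3 µM, without and then with constant ligand, in 100 mM Tris-HCl pH 7.5, 80 mM KCl, 4 mM MgCl2, BSA, DTT, yeast tRNA and Tween-20.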

[1] = designed as: ON switch for flavin mononucleotide, no ligand
[2] = ligand present: flavin mononucleotide, designed as: ON switch for flavin mononucleotide
[3] = designed as: OFF switch for flavin mononucleotide, no ligand
[4] = ligand present: flavin mononucleotide, designed as: OFF switch for flavin mononucleotide

GUGGUCAGACAUGAGGAUCACCCAUGUGGAAUAAAUAAGGGACAGGAUAUUCAAUAUAGGAUAUAGAAGAAGGGUUGGUUGGUG
apparent Kd [1]: 96.1 nM | apparent Kd [2]: 125 nM

AUGCCAAAAGGAGGAUAUGGAGCCUUAUUGGCUCCAGAAGGCUUGACAUGAGGAUCACCCAUGUGGCAGUGGUCUAAUGACCAC
apparent Kd [1]: 18.5 nM | apparent Kd [2]: 15.1 nM

AAUAAACUCACAGGAUAUAGCAGAGGUCGCGUGAACUUACAGACGACGAGGCUAGAAGGGUGACCACAUGAGGAUCACCCAUGU
apparent Kd [1]: 312 nM | apparent Kd [2]: 65.4 nM

UAAAUUCGAAACAUGAGGAUCACCCAUGUGUUGUGGUUUAUAUAGGAUAUGUGGAUACUUUUUUGACAGAAGGAUGAUGGUACU
apparent Kd [1]: 13.2 nM | apparent Kd [2]: 10.9 nM

AGCAGACGAGGAUAUAGAUGGAAUGACAUGAGGAUCACCCAUGUGAUCGAUCUAUUUGAUUUAGAAGGUGUCUGCU
apparent Kd [3]: 12.5 nM | apparent Kd [4]: 15.1 nM

CUUUUGUGAGGAUAUCAGUAGUAAAAAAAUAAAAUUACUACUGAGAAGGCACAUGAGGAUCACCCAUGUUCCUC
apparent Kd [3]: 30.7 nM | apparent Kd [4]: 237 nM

CCUUUACAUGAGGAUCACCCAUGUCAGGAUAUCCUGUGGUGUUGUCUCGGGCGACACAUGAGCCAGGAGAAGGGACGAAGGGAA
apparent Kd [3]: 49 nM | apparent Kd [4]: 76.3 nM

GCUUCACAUGAGGAUCACCCAUGUUUUCGGAGUCGAGGAUAUGGUCACUGUAAACAGUGGCCAGAAGGCGAGGAGC
apparent Kd [1]: 18.2 nM | apparent Kd [2]: 16.7 nM

GCGAUAUUGUAAGGAUAUACUCUGUGAUGAAGAGUAGAAGGUACUUACAUGAGGAUCACCCAUGUUUAACGUGAUACUAAUCGC
apparent Kd [1]: 541 nM | apparent Kd [2]: 210 nM

AAUAUAAAGAGCUGGUAAACUCAAACAUGAGGAUCACCCAUGUAGGAUAUCAGCACGAUAAGUGCUGAGAAGGACAUCCAGCUC
apparent Kd [3]: 15.9 nM | apparent Kd [4]: 15.4 nM

GUGUACGGAGGAUAUAUGUGGGCAGGCUGACCUGCAGCUUCACAUGAGGAUCACCCAUGUAGAAGGCUGUACAC
apparent Kd [3]: 22.7 nM | apparent Kd [4]: 114 nM

GUCAGCUCGUGAGGAUAUACAACACUGCUUCGGCAGUGUAUUAAGACCACAUGAGGAUCACCCAUGUAGAAGGCACGAGCUGAU
apparent Kd [3]: 5.18 nM | apparent Kd [4]: 14.3 nM

GGGCUGGUAACAGGAUAUCGUGCCUGGCCGGAUUACAUGAGGAUCACCCAUGUCGUUGGAACCAACGAGAAGGGUUGCCUCCCG
apparent Kd [1]: 199 nM | apparent Kd [2]: 28.7 nM

GGGUACAUCGGAGGAUAUCAUGUAAAUACAUGAGGAUCACCCAUGUCGAUGUAGACAUCGGAGAUUGAGAAGGCCGAUGUACCG
apparent Kd [1]: 1400 nM | apparent Kd [2]: 52 nM

CCAUUUCUGUAAGGAUAUAUAAACAUGACGAUACAUGAGGAUCACCCAUGUGUAGAAGGUACAAAUACAUAUAAUACAAUGCUC
apparent Kd [3]: 13.1 nM | apparent Kd [4]: 11.7 nM

ACAUUUAAUACAGGAUAUGUUAGUAUACAGUUGAUUGGUUAUUACAUUAUAACAGAAGGGUAGAACAUGAGGAUCACCCAUGUA
apparent Kd [1]: 153 nM | apparent Kd [2]: 73.2 nM

CUCUUGUUAGGAUAUCAAACCGGCGGCGGAGCCGCCGGAAGUGAGAAGGGACAUGAGGAUCACCCAUGUAAGAA
apparent Kd [3]: 71.5 nM | apparent Kd [4]: 312 nM

CUAUUGAUAACAGGAUAUAUGAGUCCUACAUGAGGAUCACCCAUGUAGGUGAUCAGCCGUGAUUAGUAGAAGGGUUAUCAAUAG
apparent Kd [1]: 12.7 nM | apparent Kd [2]: 6.63 nM

GCGUAUUAGGUGUAGCUAGUCAUUCAAGAAGGGUGGAGAACAUGAGGAUCACCCAUGUAGUUUAUACAGGAUAUUGAUAUACGC
apparent Kd [1]: 489 nM | apparent Kd [2]: 101 nM

ACAGCGGCAGGAUAUGCAUGCUCCGACUUAUGCCGACAAAGACAUGAGGAUCACCCAUGUAGAAGGGCCAGCGG
apparent Kd [3]: 23.1 nM | apparent Kd [4]: 22.8 nM

GCGUCGAGUGUGAGGAUAUGCUGGUCCUUGGAUCAGCAGAAGGCACAUGAGGAUCACCCAUGUGAAUACGAUGC
apparent Kd [3]: 21.7 nM | apparent Kd [4]: 136 nM

CCCAUCGCAUGAGGAUAUGCUCCGGUUUCCGGAGCAGAAGGCAUGUCAUAAGACAUGAGGAUCACCCAUGUAGUUAAGAUGGGA
apparent Kd [1]: 529 nM | apparent Kd [2]: 30.4 nM

AUUAACUACAUAGGAUAUUGAUACAUGAGGAUCACCCAUGUCACCCAUUUAUAUAUUAAUAUUGACAAGAAGGAUGUGGUUACA
apparent Kd [1]: 13.1 nM | apparent Kd [2]: 6.13 nM

AGUCGGAGCAGAGGAUAUAUACAUGAGGAUCACCCAUGUGACUGACUACGCUGGAAACAGCAUGUAUAGAAGGCUGCUCCGACA
apparent Kd [3]: 448 nM | apparent Kd [4]: 882 nM

UUCGUGCUGCUUUGCUGUACGAGUACAUGAGGAUCACCCAUGUAGGAUAUGGACAUGAGGAUCACCCAGAAGGAUAUGUGUUGC
apparent Kd [3]: 113 nM | apparent Kd [4]: 141 nM

ACCAAUGGAGGAUAUACAUGAGGAUCACCCAUGUAUAACCUACAUAGGUGAAAAUUAUGUAGAAGGCCAUUGGA
apparent Kd [3]: 14.6 nM | apparent Kd [4]: 13.4 nM

GGGCUGGGAGGAUAUUCAUUGGGAAACAUGAGGAUCACCCAUGUGAUAUAAGGGAAAUCCGGAGAAGGCUCGGUUC
apparent Kd [3]: 18.1 nM | apparent Kd [4]: 18.8 nM
